Test results published in PubChem BioAssay.
Calls of active or inactive are those of the source.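 How the source made its calls, unless noted: active means viability loss from added drug above about 55%, and viability with drug at most 40%, in both replicates (limit read from the data, passing the limit was not always enough); inconclusive means both conditions met in only one replicate; inactive means neither replicate meets both conditions.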

How the values were obtained:
[1] = reducers of endogenous Her2 protein level, primary screen, SKBR3 breast tumor cells, AlphaScreen, ATP viability (AID 461;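 active means Her2 level under about 52% in both replicate screens, with viability over 70% of control, limit read from the data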;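 on Her2 level: lower value means less Her2 protein in the cells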;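 on viability: percent of carrier control wells set as 100% viability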); settings: 18-24 h, measured here: SKBR3 viability, ATP luminescence, at 10 µM
[2] = molecular target: Receptor tyrosine-protein kinase erbB-2 (Homo sapiens) (UniProt P04626); experiment: as above; settings: 18-24 h, at 10 µM, stronger effect = lower value
[3] = SK-BR-3 cell growth inhibitors, pilot screen, 24 h, human (AID 572;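 active means viability at or below 10% of carrier control in both of two separate runs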;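 further: compound exposure lasted between 18 and 24 h rather than exactly 24 h; 100% = carrier-treated control wells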); settings: SK-BR-3 viability, CellTiter-Glo luminescence, at 10 µM, stronger effect = lower value
[4] = HUVEC growth inhibition – cell-based, human, primary screen (AID 575;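 active means viability at or below 30% in both replicate assays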;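 further: 100% = median of untreated cell wells with 0.1% DMSO on each plate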); settings: HUVEC proliferation, CellTiter-Glo luminescence, 72 h; at 10 µM; stronger effect = lower value
In short: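 Test system: primary human umbilical vein endothelial cells. Quantity: 1250 cells/well. Compound: single 10 µM dose, 0.1% DMSO, from 5x medium stock. Timing: 72 h treatment at 37 °C. Detection: ATP-based CellTiter-Glo luminescent read. Benchmarks: vehicle and MePR control wells. Format: 384-well plates coated with collagen.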

[5] = growth inhibitors of H69AR lung tumor, primary screen, human, duplicate replicates (AID 580;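 active means viability at or under a set limit in both replicates, limit being median viability minus 3 SD, cut at about 48% in these data, passing the limit was not always enough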;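 further: 100% = mean luminescence of untreated wells and 0% = no signal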); settings: H69AR lung tumor cells viability, ATP luminescence, 72 h; at 10 µM; stronger effect = lower value
[6] = reversal of MRP1-mediated doxorubicin resistance, pilot screen, H69AR cells, doxorubicin co-treatment (AID 601); settings: CellTiter-Glo, 72 h, at 10 µM; for differential viability (reversal): stronger effect = higher value
[7] = 384-well plate pilot, post-Golgi transport modulator project, inhibition of yeast transport mutant growth (AID 636; in the data active means inhibition above about 31%); settings: absorbance 615 nm, about 18 h, stronger effect = higher value
[8] = growth suppression of yeast trafficking mutant, preliminary HTS, modulators of trafficking downstream of Golgi apparatus project, 1536-format plate, OD 615 nm (AID 637; in the data active means inhibition above about 30%); settings: yeast transport mutant growth, absorbance 615 nm, 18 h; stronger effect = higher value
[9] = H69AR cells + 2 uM doxorubicin, measured here: viability with 2 uM doxorubicin, stronger effect = lower value
[10] = H69AR cells, compound alone cytotoxicity

Receptor tyrosine-protein kinase erbB-2 (Homo sapiens), sequence (P04626 whole entry, looked up): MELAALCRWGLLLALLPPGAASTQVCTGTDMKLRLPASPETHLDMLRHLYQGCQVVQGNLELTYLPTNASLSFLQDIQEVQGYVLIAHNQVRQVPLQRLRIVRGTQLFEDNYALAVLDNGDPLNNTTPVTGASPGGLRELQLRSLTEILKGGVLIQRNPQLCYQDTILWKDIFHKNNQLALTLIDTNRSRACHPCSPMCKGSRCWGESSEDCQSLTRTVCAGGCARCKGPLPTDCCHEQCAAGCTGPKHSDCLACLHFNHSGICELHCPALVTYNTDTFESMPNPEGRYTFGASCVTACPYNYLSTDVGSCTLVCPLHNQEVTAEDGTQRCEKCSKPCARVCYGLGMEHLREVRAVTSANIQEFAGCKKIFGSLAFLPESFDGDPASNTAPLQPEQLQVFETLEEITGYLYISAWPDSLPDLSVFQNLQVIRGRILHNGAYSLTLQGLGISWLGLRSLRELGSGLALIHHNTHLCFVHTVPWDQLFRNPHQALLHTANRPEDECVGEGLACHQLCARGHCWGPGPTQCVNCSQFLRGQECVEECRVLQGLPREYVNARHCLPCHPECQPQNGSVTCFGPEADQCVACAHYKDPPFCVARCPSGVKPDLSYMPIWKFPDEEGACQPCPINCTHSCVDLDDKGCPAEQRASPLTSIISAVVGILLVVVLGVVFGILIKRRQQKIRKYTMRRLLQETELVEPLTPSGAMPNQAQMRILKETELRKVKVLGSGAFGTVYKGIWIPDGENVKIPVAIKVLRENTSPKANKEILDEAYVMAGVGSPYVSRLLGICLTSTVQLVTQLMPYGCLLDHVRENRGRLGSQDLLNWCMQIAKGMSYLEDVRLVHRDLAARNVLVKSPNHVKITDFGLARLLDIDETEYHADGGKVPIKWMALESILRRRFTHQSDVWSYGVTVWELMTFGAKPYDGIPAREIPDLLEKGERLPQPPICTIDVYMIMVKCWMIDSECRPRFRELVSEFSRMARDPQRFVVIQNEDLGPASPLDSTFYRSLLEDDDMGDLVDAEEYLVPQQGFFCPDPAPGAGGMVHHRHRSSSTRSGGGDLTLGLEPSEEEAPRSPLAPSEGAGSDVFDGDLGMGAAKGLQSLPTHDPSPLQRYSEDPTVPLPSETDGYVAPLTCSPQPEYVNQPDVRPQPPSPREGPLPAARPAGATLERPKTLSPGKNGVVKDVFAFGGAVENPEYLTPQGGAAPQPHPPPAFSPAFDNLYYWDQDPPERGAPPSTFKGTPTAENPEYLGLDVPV

Compound | viability [1] | Her2 level [2] | viability [3] | viability [4] | viability [5] | differential viability (reversal) ([6]; H69AR cells + 2 uM doxorubicin) | viability [6, 9] | viability [6, 10] | inhibition [7] | inhibition [8]
COc1ccccc1CN1CCCC(C(=O)N(C)Cc2ccccc2)C1 (stereo not given) | 70% | 116% (inactive) | 70% (inactive) | 99.1% (inactive) | 81.1% (inactive) | 3.71% (inactive) | 77.4% | 81.1% | -0.77% (inactive) | 5% (inactive)
CC(=O)Nc1c2c(nn1-c1ccc(C)cc1C)CSC2 | 109% | 113% (inactive) | 109% (inactive) | 101% (inactive) | 90.7% (inactive) | -2.51% (inactive) | 93.2% | 90.7% | -1.17% (inactive) | -2.54% (inactive)
Cc1cc2nc3c(nc2cc1C)C1(C(=O)O)CCC3(C)C1(C)C (stereo not given) | 103% | 95.5% (inactive) | 103% (inactive) | 99.9% (inactive) | 95.3% (inactive) | -0.805% (inactive) | 96.1% | 95.3% | 0% (inactive) | -2.3% (inactive)
Cc1cc2c(nn1)CCC/C2=N\O | 104% | 99% (inactive) | 104% (inactive) | 123% (inactive) | 95.6% (inactive) | 3.77% (inactive) | 91.8% | 95.6% | -4.47% (inactive) | 6.72% (inactive)
CCOC(=O)CC(=O)Nc1c(C)cc(C)cc1C | 94.5% | 90.5% (inactive) | 94.5% (inactive) | 85% (inactive) | 102% (inactive) | 10.3% (inactive) | 91.8% | 102% | 2.57% (inactive) | -2.95% (inactive)
CN(CC(=O)Nc1ccc2c(c1)OCCO2)S(=O)(=O)c1ccc(Br)s1 | 90.5% | 94.5% (inactive) | 90.5% (inactive) | 111% (inactive) | 83.3% (inactive) | -10.7% (inactive) | 94% | 83.3% | -2.63% (inactive) | -10.8% (inactive)
CCOC(=O)N1CCC(NC(=O)CCN2C(=O)COc3ccccc32)CC1 | 100% | 106% (inactive) | 100% (inactive) | 100% (inactive) | 84.1% (inactive) | 6.63% (inactive) | 77.5% | 84.1% | 0% (inactive) | -6.17% (inactive)
Cc1cc2ncn(C(=O)c3c(-c4ccccc4)noc3C)c2cc1C | 102% | 110% (inactive) | 102% (inactive) | 76.8% (inactive) | 81.8% (inactive) | 4.1% (inactive) | 77.7% | 81.8% | 0.13% (inactive) | -6.23% (inactive)
Nc1scc(-c2ccncc2)c1Cl | 90.5% | 77.5% (inactive) | 90.5% (inactive) | 83.5% (inactive) | 96.2% (inactive) | 8.54% (inactive) | 87.7% | 96.2% | -5.07% (inactive) | -3.49% (inactive)
COCCN(CCOC)S(=O)(=O)c1ccc(C(=O)Nc2nnc(C3CC3)o2)cc1 | 75% | 86% (inactive) | 75% (inactive) | 80.5% (inactive) | 82.7% (inactive) | -1.53% (inactive) | 84.2% | 82.7% | -3.65% (inactive) | 1.48% (inactive)
COC(=O)c1ccc(CSc2nnc(-c3ccncc3)o2)o1 | 110% | 69% (inactive) | 110% (inactive) | 87.8% (inactive) | 100% (inactive) | 4.48% (inactive) | 95.8% | 100% | -4.8% (inactive) | 1.48% (inactive)
COc1ccccc1C(=O)Nc1ccc(S(=O)(=O)N2CCOCC2)cc1 | 104% | 104% (inactive) | 104% (inactive) | 92.9% (inactive) | 93.2% (inactive) | -0.52% (inactive) | 93.7% | 93.2% | -2.89% (inactive) | 4.59% (inactive)
Cc1cc(C)n(C2=NS(=O)(=O)c3ccccc32)n1 | 86.5% | 115% (inactive) | 86.5% (inactive) | 108% (inactive) | 101% (inactive) | 6.08% (inactive) | 95.2% | 101% | 3.07% (inactive) | 5.08% (inactive)
CNC(=O)CSc1nnc(-c2cc3c(C)nn(-c4ccccc4)c3s2)n1C | 112% | 112% (inactive) | 112% (inactive) | 99.2% (inactive) | 109% (inactive) | 22.3% (inactive) | 86.9% | 109% | -0.13% (inactive) | -2.54% (inactive)
COc1cc(-c2nnc(SCC(=O)c3ccc(C)cc3)o2)cc(OC)c1OC | 90% | 97.5% (inactive) | 90% (inactive) | 64.8% (inactive) | 74.5% (inactive) | -19.7% (inactive) | 94.2% | 74.5% | -1.45% (inactive) | 0.16% (inactive)
CCC(C)NC(=O)CC1Oc2ccc(C)cc2NC1=O (stereo not given) | 105% | 99% (inactive) | 105% (inactive) | 90.3% (inactive) | 91.7% (inactive) | -2.57% (inactive) | 94.2% | 91.7% | 0.13% (inactive) | -3.28% (inactive)

Compound | viability [1] | Her2 level [2] | viability [3] | viability [4] | viability [5] | differential viability (reversal) ([6]; H69AR cells + 2 uM doxorubicin) | viability [6, 9] | viability [6, 10] | inhibition [7] | inhibition [8]
CCSc1nnc(NC(=O)CSc2ncccn2)s1 | 97.5% | 102% (inactive) | 97.5% (inactive) | 112% (inactive) | 107% (inactive) | 22.3% (inactive) | 84.5% | 107% | -5.07% (inactive) | -2.74% (inactive)
COc1cc(OC)cc(OCC(O)Cn2cnc(-c3ccccc3)c2)c1 (stereo not given) | 90% | 84% (inactive) | 90% (inactive) | 88% (inactive) | 83.8% (inactive) | -11.4% (inactive) | 95.2% | 83.8% | 3.64% (inactive) | -2.13% (inactive)
COC(=O)c1ccc(NC(=O)CN2C(=O)CSC2=O)cc1 | 104% | 93% (inactive) | 104% (inactive) | 90.1% (inactive) | 106% (inactive) | 12% (inactive) | 94.4% | 106% | -4.67% (inactive) | 2.3% (inactive)
Cc1cccc(N2CCN(C(=O)c3cc4c(=O)[nH]c5ccccc5c4n3C)CC2)c1C | 72.5% | 57.5% (inactive) | 72.5% (inactive) | 65.5% (inactive) | 95.9% (inactive) | 13% (inactive) | 82.9% | 95.9% | -3.33% (inactive) | 11% (inactive)
COc1ccc(C(NC(=O)C(C)(C)C)NC(=O)C(C)(C)C)cc1 | 86% | 99.5% (inactive) | 86% (inactive) | 111% (inactive) | 91.7% (inactive) | 6.21% (inactive) | 85.5% | 91.7% | -5.32% (inactive) | -0.32% (inactive)
O=C1CCc2nc3sc4c(c3c(=O)n2N1)CCCC4 | 86.5% | 100% (inactive) | 86.5% (inactive) | 85.9% (inactive) | 91.3% (inactive) | 1.12% (inactive) | 90.2% | 91.3% | -1.05% (inactive) | -7.14% (inactive)
CCOC(=O)C1=C(C)NC2=C(C(=O)CC(C)(C)C2)C1c1ccc(N(C)C)cc1 (stereo not given) | 93% | 116% (inactive) | 93% (inactive) | 87% (inactive) | 94.3% (inactive) | -2.37% (inactive) | 96.6% | 94.3% | 1.3% (inactive) | -5.9% (inactive)
O=C(NCc1ccco1)c1cc2n(n1)C(C(F)(F)F)CC(c1ccc(F)cc1)N2 (stereo not given) | 120% | 106% (inactive) | 120% (inactive) | 67.1% (inactive) | 86.8% (inactive) | 3.92% (inactive) | 82.9% | 86.8% | -4.8% (inactive) | -4.68% (inactive)
CCC(=O)N(Cc1cc2c(C)ccc(C)c2[nH]c1=O)C1CCCCC1 | 86% | 71.5% (inactive) | 86% (inactive) | 79.2% (inactive) | 85.9% (inactive) | -0.72% (inactive) | 86.6% | 85.9% | -6.71% (inactive) | 0.32% (inactive)
CCCc1nn(CCc2ccccn2)c(N)c1CC | 114% | 91% (inactive) | 114% (inactive) | 89.4% (inactive) | 96.5% (inactive) | 3.08% (inactive) | 93.5% | 96.5% | -6% (inactive) | 0.66% (inactive)
Nc1nnc(-c2cn(-c3ccccc3)nc2-c2ccccc2)o1 | 73% | 131% (inactive) | 73% (inactive) | 77.3% (inactive) | 91.2% (inactive) | 10.7% (inactive) | 80.5% | 91.2% | 2.47% (inactive) | -15.5% (inactive)
Cn1c(=O)cc(OCC(=O)NCCCN2CCN(c3cccc(Cl)c3)CC2)c2ccccc21 | 85.5% | 74.5% (inactive) | 85.5% (inactive) | 48.7% (inactive) | 63.7% (inactive) | -1.39% (inactive) | 65.1% | 63.7% | -6.53% (inactive) | -2.62% (inactive)
O=C1C(C=NCCCn2ccnc2)=C(O)c2ccccc21 | 83% | 82.5% (inactive) | 83% (inactive) | 105% (inactive) | 99.2% (inactive) | 17.2% (inactive) | 82% | 99.2% | -5.14% (inactive) | -1.75% (inactive)
O=C(NCc1ccco1)c1cnn2c(C(F)(F)F)cc(-c3ccco3)nc12 | 86.5% | 74.5% (inactive) | 86.5% (inactive) | 92.9% (inactive) | 71.8% (inactive) | 0.17% (inactive) | 71.7% | 71.8% | -7.26% (inactive) | 1.9% (inactive)
COc1cc(C(c2sc3nc(C)nn3c2O)N2CC(C)CC(C)C2)cc(OC)c1OC (stereo not given) | 78% | 98.5% (inactive) | 78% (inactive) | 98.8% (inactive) | 103% (inactive) | 0.2% (inactive) | 103% | 103% | 0.9% (inactive) | 0.17% (inactive)
Cc1cc(C)c(C)c(OCC(=O)NCC2CCCO2)c1 (stereo not given) | 85% | 85.5% (inactive) | 85% (inactive) | 102% (inactive) | 100% (inactive) | 8.32% (inactive) | 91.9% | 100% | -3.38% (inactive) | 0.16% (inactive)
